ChEMBL document CHEMBL5724801, “EUbOPEN Chemogenomics Library - Multiplex” (2024)
Several values for one entry are separate records, joined by “and”; a condition that tells them apart may be missing. Equal entries are not always repeated.

tested on: HEK-293T; assay: Multiplex assay against HEK293T; format: toxicity, cell-based; details: human, 12 h, 1 µM, compound concentration 1 uM
Procedure, shortened: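 On a CQ1 microscope at 37°C and 5% CO2, live cells were imaged after compound addition. They had been stained at seeding with Hoechst33342, BioTracker Green Microtubule Cytoskeleton Dye, MitoTracker Red and Annexin V Alexa Fluor 680. CellPathfinder machine-learning gating assigned cells to Hoechst high-intensity objects or normal cells, normal cells to healthy, pyknosed or fragmented nuclei, and pyknosed cells to mitotic or apoptotic. Tubulin, mitochondrial-mass and membrane-permeability phenotypes are per cents of healthy-nucleus cells.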

Compound | Population Apoptotic (%) | Population Fragmented Nuclei (%) | Population Healthy Nuclei (%) | Population Hoechst High Intensity Objects (%) | Population Membrane Permeable-Phenotype (%) | Population Mitotic Cells (%) | Population Normal (%) | Population Pyknosed Nuclei (%) | Total Cell Count | Population Mitochondria Different-Phenotype (%)
O=C(Nc1cc(C(F)(F)F)cc(C(F)(F)F)c1)c1cc(Cl)ccc1O [IMD-0354] | 4.35% and 3.39% | 2.35% and 2.03% | 43.53% and 18.24% | 0.58% and 0% | 0.68% and 0% | 95.65% and 96.61% | 99.42% and 100% | 54.12% and 79.73% | 342 and 148 | –
Cc1ccc(F)cc1C(=O)Nc1ccc(C(=O)N2Cc3cccn3Cc3ccccc32)c(Cl)c1 [LIXIVAPTAN] | 36% and 40% | 5% and 6% | 83% and 74% | 7% and 5% | 0% | 63% and 60% | 92% and 94% | 10% and 19% | 486 and 335 | 45% and 57%

same assay, conditions: human, 12 h, 1 µM, compound concentration 1 uM

Compound | Population Tubulin-Different-Phenotype (%)
Cc1ccc(F)cc1C(=O)Nc1ccc(C(=O)N2Cc3cccn3Cc3ccccc32)c(Cl)c1 [LIXIVAPTAN] | 38% and 32%

same assay, conditions: human, 12 h, 10 µM, compound concentration 10 uM

Compound | Population Apoptotic (%) | Population Fragmented Nuclei (%) | Population Healthy Nuclei (%) | Population Hoechst High Intensity Objects (%) | Population Membrane Permeable-Phenotype (%) | Population Mitotic Cells (%) | Population Normal (%) | Population Pyknosed Nuclei (%) | Population Tubulin-Different-Phenotype (%) | Total Cell Count
O=C(Nc1cc(C(F)(F)F)cc(C(F)(F)F)c1)c1cc(Cl)ccc1O [IMD-0354] | 8.89% and 5.65% | 4.05% and 10.2% | 14.86% and 5.44% | 1.33% and 0% | 0% and 12.5% | 91.11% and 94.35% | 98.67% and 100% | 81.08% and 84.35% | 0% | 225 and 147
Cc1ccc(F)cc1C(=O)Nc1ccc(C(=O)N2Cc3cccn3Cc3ccccc32)c(Cl)c1 [LIXIVAPTAN] | 46% and 50% | 6% | 70% and 67% | 10% and 6% | 0% and 1% | 53% and 50% | 89% and 93% | 22% and 25% | 78% and 67% | 339 and 357

same assay, conditions: human, 12 h, 10 µM, compound concentration 10 uM

Compound | Population Mitochondria Different-Phenotype (%)
Cc1ccc(F)cc1C(=O)Nc1ccc(C(=O)N2Cc3cccn3Cc3ccccc32)c(Cl)c1 [LIXIVAPTAN] | 75% and 81%

same assay, conditions: human, 24 h, 1 µM, compound concentration 1 uM

Compound | Population Apoptotic (%) | Population Fragmented Nuclei (%) | Population Healthy Nuclei (%) | Population Hoechst High Intensity Objects (%) | Population Membrane Permeable-Phenotype (%) | Population Mitochondria Different-Phenotype (%) | Population Mitotic Cells (%) | Population Normal (%) | Population Pyknosed Nuclei (%) | Population Tubulin-Different-Phenotype (%)
O=C(Nc1cc(C(F)(F)F)cc(C(F)(F)F)c1)c1cc(Cl)ccc1O [IMD-0354] | 6.35% and 10.83% | 1.67% and 0% | 68.26% and 25.47% | 0.48% and 0% | 2.8% and 4.88% | 4.9% and 4.88% | 93.65% and 89.17% | 99.52% and 100% | 30.07% and 74.53% | 6.99% and 2.44%
Cc1ccc(F)cc1C(=O)Nc1ccc(C(=O)N2Cc3cccn3Cc3ccccc32)c(Cl)c1 [LIXIVAPTAN] | 30% and 36% | 9% and 10% | 77% and 76% | 5% and 7% | 0% | 30% and 42% | 69% and 63% | 94% and 92% | 13% | 24% and 22%

same assay, conditions: human, 24 h, 1 µM, compound concentration 1 uM

Compound | Total Cell Count
O=C(Nc1cc(C(F)(F)F)cc(C(F)(F)F)c1)c1cc(Cl)ccc1O [IMD-0354] | 421 and 161
Cc1ccc(F)cc1C(=O)Nc1ccc(C(=O)N2Cc3cccn3Cc3ccccc32)c(Cl)c1 [LIXIVAPTAN] | 595 and 423

same assay, conditions: human, 24 h, 10 µM, compound concentration 10 uM

Compound | Population Apoptotic (%) | Population Fragmented Nuclei (%) | Population Hoechst High Intensity Objects (%) | Population Membrane Permeable-Phenotype (%) | Population Mitochondria Different-Phenotype (%) | Population Mitotic Cells (%) | Population Normal (%) | Population Pyknosed Nuclei (%) | Population Tubulin-Different-Phenotype (%) | Total Cell Count
O=C(Nc1cc(C(F)(F)F)cc(C(F)(F)F)c1)c1cc(Cl)ccc1O [IMD-0354] | 5.52% and 6.29% | 3.57% and 12.35% | 0.88% and 0% | 5.71% and 0% | 5.71% and 0% | 94.48% and 93.71% | 99.12% and 100% | 80.8% and 84.12% | 5.71% and 16.67% | 226 and 170
Cc1ccc(F)cc1C(=O)Nc1ccc(C(=O)N2Cc3cccn3Cc3ccccc32)c(Cl)c1 [LIXIVAPTAN] | 37% and 58% | 5% and 8% | 7% and 6% | 0% | 74% and 78% | 62% and 41% | 92% and 93% | 24% and 19% | 71% and 69% | 392 and 401

same assay, conditions: human, 24 h, 10 µM, compound concentration 10 uM

Compound | Population Healthy Nuclei (%)
Cc1ccc(F)cc1C(=O)Nc1ccc(C(=O)N2Cc3cccn3Cc3ccccc32)c(Cl)c1 [LIXIVAPTAN] | 69% and 72%

same assay, conditions: human, 48 h, 1 µM, compound concentration 1 uM

Compound | Population Apoptotic (%) | Population Fragmented Nuclei (%) | Population Healthy Nuclei (%) | Population Hoechst High Intensity Objects (%) | Population Membrane Permeable-Phenotype (%) | Population Mitochondria Different-Phenotype (%) | Population Mitotic Cells (%) | Population Normal (%) | Population Pyknosed Nuclei (%) | Population Tubulin-Different-Phenotype (%)
O=C(Nc1cc(C(F)(F)F)cc(C(F)(F)F)c1)c1cc(Cl)ccc1O [IMD-0354] | 6.21% and 4.35% | 1.53% and 0.99% | 78.27% and 53.69% | 0% | 16.37% and 6.42% | 2.49% and 3.67% | 93.79% and 95.65% | 100% | 20.19% and 45.32% | –
Cc1ccc(F)cc1C(=O)Nc1ccc(C(=O)N2Cc3cccn3Cc3ccccc32)c(Cl)c1 [LIXIVAPTAN] | 22% and 17% | 12% | 80% | 2% and 4% | 0% | 19% and 24% | 77% and 82% | 97% and 95% | 6% and 7% | 17% and 21%

same assay, conditions: human, 48 h, 1 µM, compound concentration 1 uM

Compound | Total Cell Count
Cc1ccc(F)cc1C(=O)Nc1ccc(C(=O)N2Cc3cccn3Cc3ccccc32)c(Cl)c1 [LIXIVAPTAN] | 995 and 643

same assay, conditions: human, 48 h, 10 µM, compound concentration 10 uM

Compound | Population Apoptotic (%) | Population Fragmented Nuclei (%) | Population Healthy Nuclei (%) | Population Hoechst High Intensity Objects (%) | Population Membrane Permeable-Phenotype (%) | Population Mitochondria Different-Phenotype (%) | Population Mitotic Cells (%) | Population Normal (%) | Population Pyknosed Nuclei (%) | Total Cell Count
O=C(Nc1cc(C(F)(F)F)cc(C(F)(F)F)c1)c1cc(Cl)ccc1O [IMD-0354] | 5.97% and 5.04% | 3.97% and 7.69% | 16.27% and 10.06% | 0.79% and 0% | 12.2% and 5.88% | 21.95% and 11.76% | 94.03% and 94.96% | 99.21% and 100% | 79.76% and 82.25% | 254 and 169
Cc1ccc(F)cc1C(=O)Nc1ccc(C(=O)N2Cc3cccn3Cc3ccccc32)c(Cl)c1 [LIXIVAPTAN] | 43% and 46% | 9% and 11% | 74% | 7% and 8% | 0% | 72% and 71% | 56% and 53% | 92% and 91% | 16% and 14% | 489 and 437

same assay, conditions: human, 48 h, 10 µM, compound concentration 10 uM

Compound | Population Tubulin-Different-Phenotype (%)
Cc1ccc(F)cc1C(=O)Nc1ccc(C(=O)N2Cc3cccn3Cc3ccccc32)c(Cl)c1 [LIXIVAPTAN] | 69% and 59%
